Experimental findings from ChEMBL document CHEMBL1150198, “DNA as an affinity probe useful in the detection and isolation of biologically active natural products” (J Nat Prod, 1991) are described below.

Starred links: 1 amine or outer side, 2 acyl side, 3 side chain; linkers in the order of their positions; H or OH if unused. Positions of bridges follow the written chain, without caps; N, C: chain ends. Non-standard residues stand in square brackets, D forms with d. Residues, ends and D or L forms follow the SMILES beside them. Chains are numbered I, II in the order given. Actinocin(9to1) = Cc1c2oc3c(C)ccc(C(=O)[*:1])c3nc-2c(C(=O)[*:2])c(N)c1=O; NMeV = CN[C@H](C(=O)O)C(C)C; Sar = CNCC(=O)O

In assay [1] the test system is Calf thymus DNA. The assay can be described thus: Binding affinity to calf thymus DNA assessed as reduction in DNA peak by pre-incubation method. The conditions noted are these: Bos taurus. On the set-up: concentration or dose not given beside the values. It is filed as nucleic-acid assay. The method, boiled down: (§1)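 Nucleic acid at 0.1 mg/ml in water; test substance at 1.0 mg/ml in water or MeOH, mixed 1:1 (v/v) and held at ambient temperature for 5–30 min. 40 or 80 µl injected onto a C18 reversed-phase column equilibrated in H2O-MeOH (80:20), 1 ml/min, with 254 nm detection. The free nucleic-acid peak (~1.2 min) was compared with nucleic acid injected alone.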

In assay [2] the test system is Nucleic Acid. The assay can be described thus: Binding affinity to yeast tRNA assessed as reduction in tRNA peak by pre-incubation method. It is filed as nucleic-acid assay. The conditions noted are these: Saccharomyces cerevisiae. Also on record: concentration or dose not given beside the values. Summed up:
as §1

Regarding `C=C1C(=O)O[C@H]2[C@H]1[C@@H](O)[C@H](OC(=O)C=C(C)C)C(C)=C1C[C@H]3O[C@@]3(C)[C@@H]12`, the Activity in assay [1] is 30%. `CC(C)=CC(=O)O[C@@H]1C(C)=C2C(=O)C=C(C)[C@]2(O)[C@H]2OC(=O)C[C@@H]2[C@H]1O`: the Activity in assay [1] was found to be 30%. Regarding `COc1cccc2c1C(=O)c1c(O)c3c(c(O)c1C2=O)C[C@@](O)(C(=O)CO)C[C@@H]3O[C@H]1C[C@H](N)[C@H](O)[C@H](C)O1`, the Activity in assay [1] and in assay [2] was 100% each time. For `CC[n+]1c(-c2ccccc2)c2cc(N)ccc2c2ccc(N)cc21`, the Activity in assay [1] and in assay [2] was 100% throughout.

Take `Nc1c2ccccc2nc2ccccc12`: the Activity is above 70% in assay [1] and 100% in assay [2].

Consider `COc1cc2c(c3c1c(=O)c1ccccc1n3C)C=CC(C)(C)O2`, for which the Activity in assay [1] is below 30%. Take `COc1cc2c(ccc3c4cc(OC)c(OC)cc4c[n+](C)c23)cc1O`: the Activity in assay [1] and in assay [2] was 100% in each case. In the case of `COc1cccc2c1C(=O)c1c(O)c3c(c(O)c1C2=O)C[C@@](O)(C(C)=O)C[C@@H]3O[C@H]1C[C@H](N)[C@H](O)[C@H](C)O1`, the Activity in assay [1] is 100%. The same measure, in the same setting: next, `COc1ccc2c(c1)c1ccnc3ccc(=O)n2c31`: 30%. As to BLEOMYCIN, the Activity in assay [1] was below 30%; in assay [2], above 70%. For the molecule `Cc1c2oc3c(C)ccc(C(=O)N[C@@H]4C(=O)N[C@H](C(C)C)C(=O)N5CCC[C@H]5C(=O)N(C)CC(=O)N(C)[C@@H](C(C)C)C(=O)O[C@@H]4C)c3nc-2c(C(=O)N[C@@H]2C(=O)N[C@H](C(C)C)C(=O)N3CCC[C@H]3C(=O)N(C)CC(=O)N(C)[C@@H](C(C)C)C(=O)O[C@@H]2C)c(N)c1=O` (I: T[dV]P[Sar][NMeV] / II: T[dV]P[Sar][NMeV]; ester I:1-I:C, II:1-II:C; linker I:N-II:N via Actinocin(9to1)), the Activity in assay [1] was 30%; in assay [2], below 30%. For the molecule `COC(=O)CC1(O)C=CC(=O)C=C1`, the Activity in assay [1] is 30%; in assay [2], below 30%. On to `CC[C@]1(O)C[C@H]2CN(CCc3c([nH]c4ccccc34)[C@@](C(=O)OC)(c3cc4c(cc3OC)N(C=O)[C@H]3[C@@](O)(C(=O)OC)[C@H](OC(C)=O)[C@]5(CC)C=CCN6CC[C@]43[C@@H]65)C2)C1`, for which the results for the Activity in assay [1] and in assay [2] were above 70% and 100%, respectively. For `Cc1c2ccncc2c(C)c2c1[nH]c1ccccc12` the same measures were above 70% and 30%. Turning to `COc1cc2c(c(OC)c1OC)-c1ccc(OC)c(=O)cc1[C@@H](NC(C)=O)CC2`, the Activity in assay [1] and in assay [2] was below 30% throughout. Take `C=C1C(=O)O[C@H]2[C@H]1[C@@H](O)[C@H](O)C(C)=C1C[C@H]3O[C@@]3(C)[C@@H]12`: the Activity in assay [1] is 30%; in assay [2], below 30%. Turning to `CC[C@]1(O)C[C@@H]2CN(CCc3c([nH]c4ccccc34)[C@@](C(=O)OC)(c3cc4c(cc3OC)N(C)[C@H]3[C@@](O)(C(=O)OC)[C@H](OC(C)=O)[C@]5(CC)C=CCN6CC[C@]43[C@@H]65)C2)C1`, the Activity in assay [1] was above 70%; in assay [2] it was 100%. For `C=C1C(=O)O[C@@H]2C3O[C@]3(C)CC/C=C(\C)CC[C@@H]12` (stereo partly specified) the same measures were 30% and below 30%.
